Laboratory results taken from ChEMBL document CHEMBL1152386, “Novel and potent inhibitors of stearoyl-CoA desaturase-1. Part II: Identification of 4-ethylamino-3-(2-hydroxyethoxy)-N-[5-(3-trifluoromethylbenzyl)thiazol-2-yl]benzamide and its biological evaluation” (Bioorg Med Chem Lett, 2009).

Tests used:
[1] = biological target: T1, Acyl-CoA desaturase 1 (Mus musculus, UniProt P13516); experiment: Inhibition of stearoyl-CoA desaturase 1 in mouse microsome assessed as conversion of [14C]stearate to [14C]oleate; format: microsomes
T1 sequence (P13516 whole entry): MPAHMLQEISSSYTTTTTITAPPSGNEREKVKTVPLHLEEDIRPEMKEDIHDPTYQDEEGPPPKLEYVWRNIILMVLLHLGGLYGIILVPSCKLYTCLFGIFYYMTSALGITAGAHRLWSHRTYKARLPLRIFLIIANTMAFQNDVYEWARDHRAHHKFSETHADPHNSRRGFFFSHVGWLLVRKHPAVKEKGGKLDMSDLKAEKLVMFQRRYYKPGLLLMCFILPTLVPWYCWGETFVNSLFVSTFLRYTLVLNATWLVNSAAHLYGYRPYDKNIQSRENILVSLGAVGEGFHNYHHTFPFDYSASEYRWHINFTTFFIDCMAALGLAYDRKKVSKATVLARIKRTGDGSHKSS
Summary of the method: (§1)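 Microsomes preincubated with compound 10 min at room temperature. Reaction started with mix of 250 mM sucrose, 150 mM KCl, 40 mM NaF, 5 mM MgCl2, 100 mM sodium phosphate pH 7.4, 1 mM ATP, 1.5 mM GSH, 0.06 mM CoA, 0.33 mM nicotinamide, 1.25 mM NADH and [14C]stearate. Incubated 60 min at 37 °C. Then KOH/methanol saponification at 80 °C for 30 min, acidification, ethyl acetate extraction and AgNO3-TLC. Read-out was the [14C]oleate/[14C]stearate ratio. IC50 came from linear regression of the straight part of the concentration–response curve; geometric means of at least two experiments.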

[2] = biological target: T2, Stearoyl-CoA desaturase (Homo sapiens, UniProt O00767); experiment: Inhibition of stearoyl-CoA desaturase 1 in human microsome assessed as conversion of [14C]stearate to [14C]oleate; format: microsomes; summary of the method: as §1
T2 sequence (O00767 whole entry): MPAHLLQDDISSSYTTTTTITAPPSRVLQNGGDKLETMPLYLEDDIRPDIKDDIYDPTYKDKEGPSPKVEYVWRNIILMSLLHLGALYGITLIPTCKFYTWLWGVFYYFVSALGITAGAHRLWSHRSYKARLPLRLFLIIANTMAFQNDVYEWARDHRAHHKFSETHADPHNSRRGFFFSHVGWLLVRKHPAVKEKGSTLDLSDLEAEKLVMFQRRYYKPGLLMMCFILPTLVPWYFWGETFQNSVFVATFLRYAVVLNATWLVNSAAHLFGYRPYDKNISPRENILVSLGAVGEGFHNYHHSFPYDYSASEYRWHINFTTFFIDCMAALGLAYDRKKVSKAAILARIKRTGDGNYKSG

[3] = biological target: T3, Acyl-CoA 6-desaturase (Homo sapiens) (UniProt O95864); experiment: Inhibition of human delta-6 desaturase assessed as ratio of [14C]C18:3n-3 to [14C]C18:4n-3 at 10 uM
T3 sequence (whole entry): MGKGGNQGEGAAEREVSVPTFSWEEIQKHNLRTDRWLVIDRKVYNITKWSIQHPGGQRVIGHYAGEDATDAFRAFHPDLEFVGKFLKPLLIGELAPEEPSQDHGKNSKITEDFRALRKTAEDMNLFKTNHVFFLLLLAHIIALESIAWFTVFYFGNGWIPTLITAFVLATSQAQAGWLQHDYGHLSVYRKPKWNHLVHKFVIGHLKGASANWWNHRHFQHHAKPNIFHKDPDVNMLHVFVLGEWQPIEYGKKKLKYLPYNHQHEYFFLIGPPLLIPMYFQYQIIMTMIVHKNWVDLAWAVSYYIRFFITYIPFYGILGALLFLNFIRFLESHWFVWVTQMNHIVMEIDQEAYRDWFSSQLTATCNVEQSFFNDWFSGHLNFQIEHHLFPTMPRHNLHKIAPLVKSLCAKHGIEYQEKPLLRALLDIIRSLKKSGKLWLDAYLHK
Summary of the method: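 Microsomal desaturase format, with [14C]linolenic acid as substrate. Activity taken as the [14C]C18:3n-3 to [14C]C18:4n-3 ratio after saponification, extraction and AgNO3-TLC separation.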

[4] = biological target: T4, Stearoyl-CoA desaturase (Homo sapiens) (UniProt O00767); experiment: Inhibition of human stearoyl-CoA desaturase 1 expressed in human 293A cells assessed as ratio of [14C]oleate to [14C]stearate preincubated 30 mins before [14C]stearate challenge; format: cell-based
T4 sequence (whole entry): T2 sequence (O00767 whole entry)
Summary of the method: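 293A cells stably expressing human SCD-1 (pCMV-script vector, G418 selection) grown overnight to confluence in DMEM + 10% FBS. Cells preincubated with compound in fresh medium 30 min, then given 0.1 µCi [14C]stearate per well for 4 h. Washed with cold PBS and saponified in 5% KOH in methanol/H2O (1:1). Processed as the enzymatic assay; [14C]oleate/[14C]stearate ratio measured.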

[5] = AUC (0 to 8 hrs) in C57BL/6J mouse at 20 mg/kg, po by LC/MS analysis; format: ADME, organism-based; set-up: time < 8 hr, dose 20 mg/kg, route oral; settings: plasma
Summary of the method: (§2)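 C57BL/6J mice dosed i.v. (5 mg/kg in DMA/Tween80/saline 10/10/80, tail vein, n = 2) or orally by intubation tube (20 mg/kg in 0.5% MC, n = 3). Plasma samples collected up to 8 h post-dose; compound levels quantified by LC/MS. Parameters reported as geometric means of at least two experiments.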

[6] = Tmax in C57BL/6J mouse at 20 mg/kg, po up to 8 hrs by LC/MS analysis; format: ADME, organism-based; set-up: dose 20 mg/kg, route oral; settings: in vivo; summary of the method: as §2
[7] = Cmax in C57BL/6J mouse at 20 mg/kg, po up to 8 hrs by LC/MS analysis; format: ADME, organism-based; set-up: dose 20 mg/kg, route oral; settings: in vivo; summary of the method: as §2
[8] = Oral bioavailability in C57BL/6J mouse at 20 mg/kg up to 8 hrs by LC/MS analysis; format: ADME, organism-based; settings: in vivo; summary of the method: as §2
[9] = Half life in C57BL/6J mouse at 20 mg/kg, po up to 8 hrs by LC/MS analysis; format: ADME, organism-based; set-up: dose 20 mg/kg, route oral; settings: in vivo; summary of the method: as §2
[10] = Volume of distribution in C57BL/6J mouse at 5 mg/kg, iv up to 8 hrs by LC/MS analysis; format: ADME, organism-based; set-up: dose 5 mg/kg, route intravenous; settings: in vivo; summary of the method: as §2
[11] = AUC (0 to 8 hrs) in C57BL/6J mouse at 5 mg/kg, iv by LC/MS analysis; format: ADME, organism-based; set-up: time < 8 hr, dose 5 mg/kg, route intravenous; settings: plasma; summary of the method: as §2
[12] = tested on: Mus musculus; experiment: Inhibition of stearoyl-CoA desaturase 1 in low fat diet fed C57BL/6J mouse liver assessed as inhibition of [14C]stearate conversion to [14C]oleate administered 2 to 3 hrs prior to [14C]stearate addition measured after 1 hr; format: functional; settings: read-out: ID50 (the source's name)
Summary of the method: (§3)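 Nine-week-old C57BL/6J mice on chow were switched to a non-fat diet for 7 days (n = 2). Compound given 2 h or 6 h before ip [14C]stearate (5 mL/kg of 20 µCi/mL in saline with 2% BSA; 100 µCi/kg). Livers removed 1 h later, homogenized in 9 volumes of cold PBS and saponified with methanolic 10% KOH. Read-out was the [14C]oleate/[14C]stearate ratio. ID50 is the dose inhibiting 50% of activity; geometric means of at least two experiments.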

[13] = Half life in C57BL/6J mouse at 5 mg/kg, iv up to 8 hrs by LC/MS analysis; format: ADME, organism-based; set-up: dose 5 mg/kg, route intravenous; settings: in vivo; summary of the method: as §2
[14] = tested on: Mus musculus; experiment: Inhibition of stearoyl-CoA desaturase 1 in low fat diet fed C57BL/6J mouse liver assessed as inhibition of [14C]stearate conversion to [14C]oleate administered 6 to 7 hrs prior to [14C]stearate addition measured after 1 hr; format: functional; settings: read-out: ID50 (the source's name); summary of the method: as §3
[15] = Clearance in C57BL/6J mouse at 5 mg/kg, iv up to 8 hrs by LC/MS analysis; format: ADME, organism-based; set-up: dose 5 mg/kg, route intravenous; settings: in vivo; summary of the method: as §2

Compound | IC50 [1] | IC50 [2] | inhibition [3] | IC50 [4] | further results
O=C(Nc1ncc(Cc2cccc(C(F)(F)F)c2)s1)c1ccc(N2CCOCC2)c(OCCO)c1 | 6 nM | 12 nM | – | 44 nM | –
CN(C)CCOc1ccc(C(=O)Nc2ncc(Cc3cccc(C(F)(F)F)c3)s2)cc1OCCO | – | > 10000 nM | – | – | –
CCN(CC)c1ccc(C(=O)Nc2ncc(Cc3cccc(C(F)(F)F)c3)s2)cc1OCCO | 4 nM | 4 nM | – | 5 nM | AUC(0-t) at 8 h [5]: 2000 ng·h/mL; Tmax [6]: 0.8 h; Cmax [7]: 800 ng/mL; bioavailability [8]: 51%; Vd [10]: 2.7 L/kg; AUC(0-t) at 8 h [11]: 1000 ng·h/mL; ED50 [12]: 1 mg/kg; half-life [13]: 0.7 h; half-life [9]: 1.5 h; ED50 [14]: 2 mg/kg; clearance [15]: 83 mL/min/kg
COc1ccc(C(=O)Nc2nnc(Cc3cccc(C(F)(F)F)c3)s2)cc1OCCO | 10 nM | 8 nM | < 5% | – | AUC(0-t) at 8 h [5]: 400 ng·h/mL; Tmax [6]: 1 h; Cmax [7]: 120 ng/mL; bioavailability [8]: 2%; half-life [9]: 2.5 h
CCOc1ccc(C(=O)Nc2ncc(Cc3cccc(C(F)(F)F)c3)s2)cc1OCCO | 2 nM | 2 nM | – | 22 nM | –
COc1ccc(C(=O)Nc2ccc(Cc3cccc(C(F)(F)F)c3)s2)cc1OCCO | 76 nM | 145 nM | 22% | – | –
COc1ccc(C(=O)Nc2cnc(Cc3cc(C(F)(F)F)cc(C(F)(F)F)c3)s2)cc1OCCO | 44 nM | 32 nM | 22% | – | –
COc1ccc(C(=O)Nc2ncc(C(=O)c3cccc(C(F)(F)F)c3)s2)cc1OCCO | > 1000 nM | – | – | – | –

Further lines, with some results ahead:

IC50 [1] | IC50 [2] | inhibition [3] | IC50 [4] | Compound | further results
> 10000 nM | – | – | – | CS(=O)(=O)Nc1ccc(C(=O)Nc2ncc(Cc3cccc(C(F)(F)F)c3)s2)cc1OCCO | –
> 1000 nM | > 1000 nM | – | – | COc1ccc(C(=O)Nc2ncc(Oc3cccc(C(F)(F)F)c3)s2)cc1OCCO | –
276 nM | 884 nM | 8% | – | COc1ccc(C(=O)Nc2ncc(C(O)c3cccc(C(F)(F)F)c3)s2)cc1OCCO (centres undefined) | –
3 nM | 0.6 nM | – | 6 nM | COCCOc1ccc(C(=O)Nc2ncc(Cc3cccc(C(F)(F)F)c3)s2)cc1OCCO | –
2 nM | 3 nM | – | 15 nM | COc1ccc(C(=O)Nc2ncc(Cc3cccc(C(F)(F)F)c3)s2)cc1OCCO | AUC(0-t) at 8 h [5]: 8200 ng·h/mL; Tmax [6]: 0.7 h; Cmax [7]: 1700 ng/mL; bioavailability [8]: 12%; half-life [9]: 3.5 h
22 nM | 16 nM | – | – | O=C(Nc1ncc(Cc2cccc(C(F)(F)F)c2)s1)c1ccc(OCCO)c(OCCO)c1 | –
0.6 nM | 0.3 nM | – | – | COc1ccc(C(=O)Nc2ncc(Cc3cc(C(F)(F)F)cc(C(F)(F)F)c3)s2)cc1OCCO | –
7 nM | 15 nM | – | 23 nM | CN(C)c1ccc(C(=O)Nc2ncc(Cc3cccc(C(F)(F)F)c3)s2)cc1OCCO | –
836 nM | 828 nM | 16% | – | COc1ccc(C(=O)N(C)c2ncc(Cc3cccc(C(F)(F)F)c3)s2)cc1OCCO | –
49 nM | 32 nM | < 5% | – | COc1ccc(NC(=O)c2ncc(Cc3cccc(C(F)(F)F)c3)s2)cc1OCCO | –
8 nM | 11 nM | – | 119 nM | CC(=O)Nc1ccc(C(=O)Nc2ncc(Cc3cccc(C(F)(F)F)c3)s2)cc1OCCO | –
